In brackets after ≈: the same amount, converted by molar mass. Activity calls are given as the source filed them. The rule behind the calls is not given here.
How the values were obtained:
Assay type in all cases: functional
Raoultella planticola [1] = assay: Ratio of MBC to MIC for Klebsiella planticola MTCC 530
Candida albicans [2] = assay: Antifungal activity against Candida albicans MTCC 3018 assessed as inhibition of fungal growth incubated for 24 hrs by agar well diffusion method; details: MTCC 3018, 24 h
In short: (§1)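 Candida strains from MTCC, pre-cultured and spread on Mueller Hinton agar. Wells received compound dissolved in 10% DMSO, 125–0.97 µg/mL; miconazole standard over the same range, DMSO negative control. After 24 h at 37 °C, MIC was read as the lowest concentration giving an inhibition zone. Duplicate experiments, means given.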

Candida albicans [3] = assay: Ratio of MFC to MIC against Candida albicans MTCC 183
Pseudomonas aeruginosa [4] = assay: Bactericidal activity against Pseudomonas aeruginosa MTCC 2453 assessed as bacterial killing incubated for 24 hrs; details: MTCC 2453, 24 h
In short: (§2)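 Broth tube assay: compound at 0–125 µg/mL in Mueller Hinton broth, overnight culture added to 0.5 McFarland (1.5 × 10^8 cfu/mL), held 24 h at 37 °C. 10 µL from each tube plated on Mueller Hinton agar. MBC is the lowest concentration that kills the strain. Duplicates, means reported.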

Candida albicans [5] = assay: Ratio of MFC to MIC against Candida albicans MTCC 1637
Staphylococcus aureus [6] = assay: Ratio of MBC to MIC against Staphylococcus aureus MLS-16 MTCC 2940
Candida albicans [7] = assay: Fungicidal activity against Candida albicans MTCC 227 assessed as fungal killing incubated for 24 hrs; details: MTCC 227, 24 h
In short: (§3)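 Compound at 125–0.97 µg/mL in Mueller Hinton broth in microcentrifuge tubes, each Candida strain added, held 24 h at 37 °C. 10 µL of the treated suspension plated on Mueller Hinton agar and incubated a further 24 h at 37 °C. MFC is the lowest concentration that kills the strain. Duplicates, means reported.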

Staphylococcus aureus [8] = assay: Ratio of MBC to MIC against Staphylococcus aureus MTCC 96
Micrococcus luteus = assay: Bactericidal activity against Micrococcus luteus MTCC 2470 assessed as bacterial killing incubated for 24 hrs; details: MTCC 2470, 24 h; in short: as §2
Candida parapsilosis [9] = assay: Ratio of MFC to MIC against Candida parapsilosis MTCC 1744
In short: (§4)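 MIC by agar well diffusion: Candida lawns on Mueller-Hinton agar, wells loaded with compound in 10% DMSO (125–0.97 µg/mL), 24 h at 37 °C, lowest concentration giving an inhibition zone. MFC: compound in Mueller-Hinton broth (125–0.97 µg/mL) with yeast, 24 h at 37 °C, 10 µL plated on agar, lowest killing concentration after 24 h. Ratio is MFC/MIC.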

Staphylococcus aureus [10] = assay: Antibacterial activity against Staphylococcus aureus MLS-16 MTCC 2940 assessed as inhibition of bacterial growth incubated for 24 hrs by agar well diffusion method; details: MLS-16 MTCC 2940, 24 h
In short: (§5)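 Strains from MTCC; inoculum at 0.5 McFarland spread on Mueller-Hinton agar; 6 mm wells loaded with compound over 125–0.97 µg/mL; ciprofloxacin positive control (same range), DMSO negative control. Plates held 24 h at 37 °C; MIC taken as lowest concentration giving a clear inhibition zone. Triplicate runs, mean MIC reported.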

Candida albicans [11] = assay: Antifungal activity against Candida albicans MTCC 227 assessed as inhibition of fungal growth incubated for 24 hrs by agar well diffusion method; details: MTCC 227, 24 h; in short: as §1
Raoultella planticola [12] = assay: Bactericidal activity against Klebsiella planticola MTCC 530 assessed as bacterial killing incubated for 24 hrs; details: MTCC 530, 24 h; in short: as §2
Pichia sporocuriosa [13] = assay: Ratio of MFC to MIC against Issatchenkia hanoiensis MTCC 4755; in short: as §4
Pichia sporocuriosa [14] = assay: Antifungal activity against Issatchenkia hanoiensis MTCC 4755 assessed as inhibition of fungal growth incubated for 24 hrs by agar well diffusion method; details: MTCC 4755, 24 h; in short: as §1
Candida albicans [15] = assay: Fungicidal activity against Candida albicans MTCC 183 assessed as fungal killing incubated for 24 hrs; in short: as §3
Staphylococcus aureus [16] = assay: Bactericidal activity against Staphylococcus aureus MLS-16 MTCC 2940 assessed as bacterial killing incubated for 24 hrs; details: MLS-16 MTCC 2940, 24 h; in short: as §2
Candida albicans [17] = assay: Antifungal activity against Candida albicans MTCC 3017 assessed as inhibition of fungal growth incubated for 24 hrs by agar well diffusion method; details: MTCC 3017, 24 h; in short: as §1
Candida parapsilosis [18] = assay: Fungicidal activity against Candida parapsilosis MTCC 1744 assessed as fungal killing incubated for 24 hrs; details: Lodderomyces parapsilosis, MTCC 1744, 24 h; in short: as §3
Candida albicans [19] = assay: Fungicidal activity against Candida albicans MTCC 7315 assessed as fungal killing incubated for 24 hrs; details: MTCC 7315, 24 h; in short: as §3
Bacillus subtilis [20] = assay: Bactericidal activity against Bacillus subtilis MTCC 121 assessed as bacterial killing incubated for 24 hrs; details: MTCC 121, 24 h; in short: as §2
Raoultella planticola [21] = assay: Antibacterial activity against Klebsiella planticola MTCC 530 assessed as inhibition of bacterial growth incubated for 24 hrs by agar well diffusion method; details: MTCC 530, 24 h; in short: as §5
Pichia kudriavzevii [22] = assay: Antifungal activity against Candida krusei MTCC 3020 assessed as inhibition of fungal growth incubated for 24 hrs by agar well diffusion method; details: MTCC 3020, 24 h; in short: as §1
Pseudomonas aeruginosa [23] = assay: Antibacterial activity against Pseudomonas aeruginosa MTCC 2453 assessed as inhibition of bacterial growth incubated for 24 hrs by agar well diffusion method; details: MTCC 2453, 24 h; in short: as §5
Escherichia coli [24] = assay: Antibacterial activity against Escherichia coli MTCC 739 assessed as inhibition of bacterial growth incubated for 24 hrs by agar well diffusion method; details: MTCC 739, 24 h; in short: as §5
Candida albicans [25] = assay: Fungicidal activity against Candida albicans MTCC 1637 assessed as fungal killing incubated for 24 hrs; details: MTCC 1637, 24 h; in short: as §3
Candida albicans [26] = assay: Fungicidal activity against Candida albicans MTCC 3018 assessed as fungal killing incubated for 24 hrs; details: MTCC 3018, 24 h; in short: as §3
Escherichia coli [27] = assay: Bactericidal activity against Escherichia coli MTCC 739 assessed as bacterial killing incubated for 24 hrs; details: MTCC 739, 24 h; in short: as §2
Candida albicans [28] = assay: Ratio of MFC to MIC against Candida albicans MTCC 7315; in short: as §4
Pichia sporocuriosa [29] = assay: Fungicidal activity against Issatchenkia hanoiensis MTCC 4755 assessed as fungal killing incubated for 24 hrs; details: MTCC 4755, 24 h; in short: as §3
Candida albicans [30] = assay: Fungicidal activity against Candida albicans MTCC 4748 assessed as fungal killing incubated for 24 hrs; details: MTCC 4748, 24 h; in short: as §3
Pichia kudriavzevii [31] = assay: Fungicidal activity against Candida krusei MTCC 3020 assessed as fungal killing incubated for 24 hrs; details: MTCC 3020, 24 h; in short: as §3
Candida albicans [32] = assay: Ratio of MFC to MIC against Candida albicans MTCC 227; in short: as §4
Pseudomonas aeruginosa [33] = assay: Ratio of MBC to MIC for Pseudomonas aeruginosa MTCC 2453
Bacillus subtilis [34] = assay: Antibacterial activity against Bacillus subtilis MTCC 121 assessed as inhibition of bacterial growth incubated for 24 hrs by agar well diffusion method; details: MTCC 121, 24 h; in short: as §5
Candida albicans [35] = assay: Antifungal activity against Candida albicans MTCC 7315 assessed as inhibition of fungal growth incubated for 24 hrs by agar well diffusion method; details: MTCC 7315, 24 h; in short: as §1
Pichia kudriavzevii [36] = assay: Ratio of MFC to MIC against Candida krusei MTCC 3020; in short: as §4
Nakaseomyces glabratus = assay: Ratio of MFC to MIC against Candida glabrata MTCC 3019; in short: as §4
Candida albicans [37] = assay: Antifungal activity against Candida albicans MTCC 183 assessed as inhibition of fungal growth incubated for 24 hrs by agar well diffusion method; in short: as §1

Compound	Ratio (Raoultella planticola [1])	MIC (Candida albicans [2]) [µg/mL]	Ratio (Candida albicans [3])	MBC (Pseudomonas aeruginosa [4]) [µg/mL]	Ratio (Candida albicans [5])	Ratio (Staphylococcus aureus [6])	MFC (Candida albicans [7]) [µg/mL]	Ratio (Staphylococcus aureus [8])	MBC (Micrococcus luteus) [µg/mL]	Ratio (Candida parapsilosis [9])	MIC (Staphylococcus aureus [10]) [µg/mL]	MIC (Candida albicans [11]) [µg/mL]	MBC (Raoultella planticola [12]) [µg/mL]	Ratio (Pichia sporocuriosa [13])	MIC (Pichia sporocuriosa [14]) [µg/mL]	MFC (Candida albicans [15])	MBC (Staphylococcus aureus [16]) [µg/mL]	MIC (Candida albicans [17]) [µg/mL]	MFC (Candida parapsilosis [18]) [µg/mL]	MFC (Candida albicans [19]) [µg/mL]	further results
COc1ccc2c(c1)Cc1c(C(=O)N/N=C/c3c(F)cc(F)cc3F)n[nH]c1-2	2	7.8 (≈ 20.2 µM)	2	15.6 (≈ 40.4 µM)	2	2	15.6 (≈ 40.4 µM)	2	15.6 (≈ 40.4 µM)	2	3.9 (≈ 10.1 µM)	7.8 (≈ 20.2 µM)	15.6 (≈ 40.4 µM)	2	15.6 (≈ 40.4 µM)	inactive	7.8 (≈ 20.2 µM)	3.9 (≈ 10.1 µM)	31.2 (≈ 80.8 µM)	31.2 (≈ 80.8 µM)	MBC (Bacillus subtilis [20]): 15.6 µg/mL (≈ 40.4 µM); MIC (Raoultella planticola [21]): 7.8 µg/mL (≈ 20.2 µM); MIC (Pichia kudriavzevii [22]): 15.6 µg/mL (≈ 40.4 µM); MIC (Pseudomonas aeruginosa [23]): 7.8 µg/mL (≈ 20.2 µM); MIC (Escherichia coli [24]): 3.9 µg/mL (≈ 10.1 µM); MFC (Candida albicans [25]): 31.2 µg/mL (≈ 80.8 µM); MFC (Candida albicans [26]): 15.6 µg/mL (≈ 40.4 µM); MBC (Escherichia coli [27]): 7.8 µg/mL (≈ 20.2 µM); Ratio (Candida albicans [28]): 2; MFC (Pichia sporocuriosa [29]): 31.2 µg/mL (≈ 80.8 µM); MFC (Candida albicans [30]): 31.2 µg/mL (≈ 80.8 µM); MFC (Pichia kudriavzevii [31]): 31.2 µg/mL (≈ 80.8 µM); Ratio (Candida albicans [32]): 2; Ratio (Pseudomonas aeruginosa [33]): 2; MIC (Bacillus subtilis [34]): 7.8 µg/mL (≈ 20.2 µM); MIC (Candida albicans [35]): 15.6 µg/mL (≈ 40.4 µM); Ratio (Pichia kudriavzevii [36]): 2; Ratio (Nakaseomyces glabratus): 2; MIC (Candida albicans [37]): inactive
COc1cc(/C=N/NC(=O)c2n[nH]c3c2Cc2ccccc2-3)ccc1O	2	15.6 (≈ 44.8 µM)	2	15.6 (≈ 44.8 µM)	2	2	15.6 (≈ 44.8 µM)	2	15.6 (≈ 44.8 µM)	2	7.8 (≈ 22.4 µM)	7.8 (≈ 22.4 µM)	7.8 (≈ 22.4 µM)	2	15.6 (≈ 44.8 µM)	inactive	15.6 (≈ 44.8 µM)	7.8 (≈ 22.4 µM)	31.2 (≈ 89.6 µM)	15.6 (≈ 44.8 µM)	MBC (Bacillus subtilis [20]): 7.8 µg/mL (≈ 22.4 µM); MIC (Raoultella planticola [21]): 3.9 µg/mL (≈ 11.2 µM); MIC (Pichia kudriavzevii [22]): 15.6 µg/mL (≈ 44.8 µM); MIC (Pseudomonas aeruginosa [23]): 7.8 µg/mL (≈ 22.4 µM); MIC (Escherichia coli [24]): 7.8 µg/mL (≈ 22.4 µM); MFC (Candida albicans [25]): 31.2 µg/mL (≈ 89.6 µM); MFC (Candida albicans [26]): 31.2 µg/mL (≈ 89.6 µM); MBC (Escherichia coli [27]): 15.6 µg/mL (≈ 44.8 µM); Ratio (Candida albicans [28]): 2; MFC (Pichia sporocuriosa [29]): 31.2 µg/mL (≈ 89.6 µM); MFC (Candida albicans [30]): 7.8 µg/mL (≈ 22.4 µM); MFC (Pichia kudriavzevii [31]): 31.2 µg/mL (≈ 89.6 µM); Ratio (Candida albicans [32]): 2; Ratio (Pseudomonas aeruginosa [33]): 2; MIC (Bacillus subtilis [34]): 3.9 µg/mL (≈ 11.2 µM); MIC (Candida albicans [35]): 7.8 µg/mL (≈ 22.4 µM); Ratio (Pichia kudriavzevii [36]): 2; Ratio (Nakaseomyces glabratus): 2; MIC (Candida albicans [37]): inactive
